# V1aR counter = V1a receptor agonism, counter-screen for OXTR agonists; CHO-V1R cells, Fluo-8 calcium fluorescence, agonist mode; 0% DMSO, 100% 3 nM vasopressin; activation, % at 3 µM; 320,000 compounds, 0.25% hits;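 active = activation above the mean activation of all tested compounds plus 3 SD, per screening run, cut at about 20% in these data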;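 also: signal is peak over basal fluorescence ratio across a 100 second FLIPR read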
# OXTR potentiate = human OXTR potentiation; CHO-OTR cells, Fluo-8 calcium fluorescence, potentiator mode; 0% = oxytocin EC15, 100% = EC100; activation, % at 3 µM; 320,000 compounds, 0.061% hits; AID 2445; P30559;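 active = activation above that plate's cutoff, the mean activation of tested compounds plus 3 SD, cut at about 6.6% in these data, passing the limit was not always enough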;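 also: 100% uses oxytocin at 75 nM as the full agonist control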
#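 Replication – single well per compound, singlicate · Assay system – CHO cell line stably expressing human OTR · Timing – 6 min pre-incubation, 100 s read · Measure – normalized max/min fluorescence ratio, % activation · Doses – 3.0 µM, one dose · Detection – Fluo-8 calcium dye fluorescence · Probe or stimulus – oxytocin near EC15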
# CHRM4 agonist = CHRM4 agonism in calcium assay | activation, % at 3 µM | AID 624127 | 360,000 compounds, 0.14% hits | CHO-K1 hM4/Gqi5, Fluo-8 calcium fluorescence; vehicle 0%, full acetylcholine response 100% | P08173;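 active = activation above the run mean over all test wells plus 3 SD, cut at about 32% in these data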;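 also: peak over basal fluorescence ratio per well then scaled between controls; 0% = DMSO wells and 100% = acetylcholine at EC100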
# Target sequence (P08173 whole entry, looked up): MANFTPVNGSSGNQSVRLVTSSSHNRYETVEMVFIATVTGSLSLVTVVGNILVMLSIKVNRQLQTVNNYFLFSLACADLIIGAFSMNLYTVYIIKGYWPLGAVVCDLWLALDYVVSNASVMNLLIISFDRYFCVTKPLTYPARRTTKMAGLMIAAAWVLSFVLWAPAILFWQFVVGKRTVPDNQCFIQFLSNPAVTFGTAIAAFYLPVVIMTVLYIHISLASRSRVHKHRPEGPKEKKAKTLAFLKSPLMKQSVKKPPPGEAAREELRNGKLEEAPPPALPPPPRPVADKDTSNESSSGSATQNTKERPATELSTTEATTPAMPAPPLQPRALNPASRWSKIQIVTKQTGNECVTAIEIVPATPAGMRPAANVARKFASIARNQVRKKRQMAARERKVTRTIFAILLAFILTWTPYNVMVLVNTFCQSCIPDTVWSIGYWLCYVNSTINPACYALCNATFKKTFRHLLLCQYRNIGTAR
# M4 PAM = potentiates acetylcholine response at human M4 receptor. P08173. CHO-K1 hM4/Gqi5, Fluo-8 calcium fluorescence, ACh EC20; 0% = ACh EC20, 100% = maximal ACh. activation, % at 3 µM. 360,000 compounds, 0.4% hits. AID 624126;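 active = activation above its plate's cutoff, the mean activation of sample wells plus 3 SD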
# OXTR ag = agonists of human oxytocin receptor; P30559; CHO-OTR cells, Fluo-8 calcium fluorescence; normalized: DMSO 0%, oxytocin 100%; activation, % at 3 µM; 320,000 compounds, 0.32% hits; AID 2435;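 active = activation above the mean of all tested compounds plus 3 SD, cutoff set per screening run, cut at about 20% in these data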;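 also: peak over basal fluorescence ratio from a 100 s FLIPR kinetic read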
# M4 antag = antagonists of human muscarinic M4 receptor (CHRM4) | CHO-hM4 cells, ACh EC80, Fluo-8 calcium fluorescence | AID 624125 | P08173 | 360,000 compounds, 0.73% hits | inhibition, % at 3 µM;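 active = inhibition above its plate's cutoff, the mean inhibition of sample wells plus 3 SD, cut at about 27% in these data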;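 also: 0% = acetylcholine EC80 with DMSO and 100% = DMSO without agonist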
# OXTR pot confirm = human OXTR potentiation, confirmation; shares compounds with OXTR potentiate; CHO-OTR cells, Fluo-8 calcium fluorescence; scaled from low-dose to maximal oxytocin; activation, % at 3 µM; 180 tested, under 10 active; AID 434985;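 active = mean percent activation over triplicates above a cutoff set from solvent-only control plates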;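 also: compounds tested in the presence of an EC15 dose of oxytocin; 0% = EC15 oxytocin with DMSO and 100% = EC100 oxytocin with DMSO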
# * marks the source's active call; other numbers are inactive results; / = no result given. Most compounds without a hit are left out; they make up all but 1.5% or so of the library.
SMILES,V1aR counter,OXTR potentiate,CHRM4 agonist,M4 PAM,OXTR ag,M4 antag,OXTR pot confirm
Cn1c(=O)c2c(nc(Br)n2CC(=O)C23CC4CC(CC(C4)C2)C3)n(C)c1=O,0,10*,1,-1,-1,-2,-4
O=S(c1ccccc1O)S(=O)c1ccccc1O (stereo unspecified),/,/,1,0,/,6,/
Cc1ccccc1NC(=O)NCCCCc1ccccc1,2,0,2,12,-1,-10,/
O=C(CCl)Nc1cccc(Oc2ccccc2)c1,0,-7,2,6,1,-4,/
O=C(NNC(=O)C12CC3CC(CC(C3)C1)C2)c1ccccc1O,0,-3,1,1,1,-8,/
CCCOc1ccc(-c2c(C(=O)N/N=C/c3ccc(C)cc3)nnn2-c2nonc2N)cc1,1,22*,0,-1,1,-2,3
CC(C)Cc1nc2n[nH]c(N)c2c2c1CCCC2,0,-7,10,-2,-2,14,/
CCOc1ccc(C(=O)Nc2cccc(C)n2)cc1,0,-9,1,7,-2,3,/
CCOC(=O)c1cn(CC)c2cc(N3CCN(C)CC3)c(F)cc2c1=O,0,-5,1,3,2,4,/
O=c1cc(-c2c(F)c(F)c(F)c(F)c2F)oc2c(F)c(F)c(F)c(F)c12,-1,19*,/,/,-2,/,11*
Cc1cc(C(=O)OCC(=O)c2cccc([N+](=O)[O-])c2)c2cccc(C)c2n1,0,-2,1,-1,-1,1,/
CCOC(=O)c1sc(C)c2c1NC1(CCCCC1)NC2=O,-2,11*,-1,-4,-2,2,1
COc1cc2ncnc(NCc3ccccc3)c2cc1OC,1,-14,2,2,0,0,/
COc1ccc(NC(=O)/C(Cl)=C(/Cl)S(=O)Cc2ccccc2)cn1 (stereo unspecified),1,20*,5,4,-1,36*,5
O=C(Cn1ncc2ccccc21)N1CCc2ccccc21,0,12*,0,2,-1,-8,-6
Oc1nc(-c2ccc(Cl)cc2)n2ccncc12,0,-5,1,0,0,-5,/
Cc1ccc(C)c(NC(=O)CCN2C(=O)C3CC=CCC3C2=O)c1 (stereo unspecified),1,15*,0,-2,1,5,-3
O=C(CNS(=O)(=O)c1ccc(Cl)cc1)N1CCN(c2ccc(F)cc2)CC1,5,-10,7,0,10,4,/
CCOC(=O)N1CCN(C(=O)COc2ccc(Cl)cc2)CC1,1,12*,1,9,2,0,-6
COc1ccc2cc(S(=O)(=O)N3CCOCC3)ccc2c1,1,11*,1,6,0,-4,-4
O=C(NN=C1CCCC1)c1n[nH]c2c1CCCC2,1,-9,1,-1,0,-2,/
COc1ccc(NC(=O)Cc2ccccc2)cn1,2,-3,4,0,1,0,/
CCOc1ccc(CCNC(=O)COC(=O)c2cc(OC)cc(OC)c2)cc1OCC,-1,9.8*,4,2,-2,-1,-3
O=C(Nn1c(C2CCC2)nc2ccccc2c1=O)C1CCC1,-1,13*,0,-9,-2,15,-8
Cc1onc(-c2ccccc2)c1C(=O)NCc1ccc2c(c1)OCO2,0,4,3,-1,-1,-12,/
CCN(CC)c1ccc(C(=O)NNC(=O)C2CCN(c3ncnc4sc(C)c(C)c34)CC2)cc1,/,/,4,3,/,-12,/
C[C@H](CO)N1C[C@H](C)[C@@H](CN(C)CC2CC2)Oc2c(NC(=O)Cc3ccccc3)cccc2C1=O,0,-6,1,-6,-2,9,/

# Screening results: PubChem BioAssay, The Scripps Research Institute Molecular Screening Center
